# Test results taken from ChEMBL document CHEMBL3352770, “Click chemistry inspired synthesis and bioevaluation of novel triazolyl derivatives of osthol as potent cytotoxic agents” (Eur J Med Chem, 2014).
# Columns and labels:
# A-431 = test: Cytotoxicity against human A431 cells after 24 hrs by MTT assay; format: functional, cell-based; conditions: A-431, 24 h
# Procedure, shortened: (§1)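 Cells kept in DMEM with 10% foetal calf serum, penicillin and streptomycin, at 37 °C under 5% CO2. For assays serum lowered to 3%. Cells treated with test material at 0.04–60 µM for 24 h, then MTT (250 µg/mL) for 3 h. Formazan OD read at 570 nm. IC50 by non-linear regression, mean of triplicates. BEZ-235 as positive control.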
# [1] = Cytotoxicity against human HCT116 cells after 24 hrs by MTT assay; format: functional, cell-based; conditions: HCT-116, 24 h; procedure, shortened: as §1
# A549 = test: Cytotoxicity against human A549 cells after 24 hrs by MTT assay; format: functional, cell-based; conditions: A549, 24 h; procedure, shortened: as §1
# [2] = Cytotoxicity against human NCI-H322 cells after 24 hrs by MTT assay; format: functional, cell-based; conditions: NCI-H322, 24 h; procedure, shortened: as §1
# T47D = test: Cytotoxicity against human T47D cells after 24 hrs by MTT assay; format: functional, cell-based; procedure, shortened: as §1
# COLO 205 [3] = test: Induction of apoptosis in human COLO205 cells assessed as accumulation at subG1 phase at 10 uM after 48 hrs by propidium iodide staining based flow cytometry (reference value: 12%); format: functional
# Procedure, shortened: (§2)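 Colo-205 seeded at 5 × 10⁵ cells/ml in 6-well plates and grown 24 h. Treated at 1, 5, 10 and 25 µM for 48 h. Harvested, washed in PBS, fixed in 70% ethanol overnight at −20 °C. Stained 30 min in the dark with PI, EDTA, RNase and Triton X-100 in PBS. DNA content by flow cytometry, sub-G1 taken as apoptotic. Untreated/DMSO negative control; camptothecin 1 µM positive control; two experiments.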
# COLO 205 [4] = test: Induction of mitochondrial membrane potential loss in human COLO205 cells at 1 uM after 48 hrs by Rh-123 staining based flow cytometry (reference value: 12.4%); format: functional
# [5] = Cytotoxicity against human PC3 cells after 24 hrs by MTT assay; format: functional, cell-based; conditions: PC-3, 24 h; procedure, shortened: as §1
# COLO 205 [6] = test: Induction of cell cycle arrest in human COLO205 cells assessed as accumulation at G2 phase at 25 uM after 48 hrs by propidium iodide staining based flow cytometry (reference value: 13.2%); format: functional; procedure, shortened: as §2
# COLO 205 [7] = test: Induction of cell cycle arrest in human COLO205 cells assessed as accumulation at G2 phase at 10 uM after 48 hrs by propidium iodide staining based flow cytometry (reference value: 13.2%); format: functional; procedure, shortened: as §2
# COLO 205 [8] = test: Induction of mitochondrial membrane potential loss in human COLO205 cells at 5 uM after 48 hrs by Rh-123 staining based flow cytometry (reference value: 12.4%); format: functional
# COLO 205 [9] = test: Induction of cell cycle arrest in human COLO205 cells assessed as accumulation at G1 phase at 10 uM after 48 hrs by propidium iodide staining based flow cytometry (reference value: 45.7%); format: functional; procedure, shortened: as §2
# COLO 205 [10] = test: Cytotoxicity against human COLO205 cells after 24 hrs by MTT assay; format: functional, cell-based; conditions: COLO 205, 24 h; procedure, shortened: as §1
# COLO 205 [11] = test: Induction of cell cycle arrest in human COLO205 cells assessed as accumulation at G1 phase at 25 uM after 48 hrs by propidium iodide staining based flow cytometry (reference value: 45.7%); format: functional; procedure, shortened: as §2
# COLO 205 [12] = test: Induction of apoptosis in human COLO205 cells assessed as accumulation at subG1 phase at 1 uM after 48 hrs by propidium iodide staining based flow cytometry (reference value: 12%); format: functional
# COLO 205 [13] = test: Induction of mitochondrial membrane potential loss in human COLO205 cells at 10 uM after 48 hrs by Rh-123 staining based flow cytometry (reference value: 12.4%); format: functional
# COLO 205 [14] = test: Induction of apoptosis in human COLO205 cells assessed as accumulation at subG1 phase after 48 hrs by propidium iodide staining based flow cytometry; format: functional, cell-based; procedure, shortened: as §2
# COLO 205 [15] = test: Induction of apoptosis in human COLO205 cells assessed as accumulation at subG1 phase at 25 uM after 48 hrs by propidium iodide staining based flow cytometry (reference value: 12%); format: functional; procedure, shortened: as §2
# COLO 205 [16] = test: Induction of cell cycle arrest in human COLO205 cells assessed as accumulation at S phase at 25 uM after 48 hrs by propidium iodide staining based flow cytometry (reference value: 13.8%); format: functional; procedure, shortened: as §2
# COLO 205 [17] = test: Induction of apoptosis in human COLO205 cells assessed as accumulation at subG1 phase at 5 uM after 48 hrs by propidium iodide staining based flow cytometry (reference value: 12%); format: functional; procedure, shortened: as §2
# COLO 205 [18] = test: Induction of cell cycle arrest in human COLO205 cells assessed as accumulation at G2 phase at 5 uM after 48 hrs by propidium iodide staining based flow cytometry (reference value: 13.2%); format: functional; procedure, shortened: as §2
# COLO 205 [19] = test: Induction of mitochondrial membrane potential loss in human COLO205 cells at 25 uM after 48 hrs by Rh-123 staining based flow cytometry (reference value: 12.4%); format: functional
# COLO 205 [20] = test: Induction of cell cycle arrest in human COLO205 cells assessed as accumulation at G2 phase at 1 uM after 48 hrs by propidium iodide staining based flow cytometry (reference value: 13.2%); format: functional
# COLO 205 [21] = test: Induction of cell cycle arrest in human COLO205 cells assessed as accumulation at S phase at 5 uM after 48 hrs by propidium iodide staining based flow cytometry (reference value: 13.8%); format: functional; procedure, shortened: as §2
# COLO 205 [22] = test: Induction of cell cycle arrest in human COLO205 cells assessed as accumulation at G1 phase at 1 uM after 48 hrs by propidium iodide staining based flow cytometry (reference value: 45.7%); format: functional
# COLO 205 [23] = test: Induction of cell cycle arrest in human COLO205 cells assessed as accumulation at S phase at 10 uM after 48 hrs by propidium iodide staining based flow cytometry (reference value: 13.8%); format: functional; procedure, shortened: as §2
# COLO 205 [24] = test: Induction of cell cycle arrest in human COLO205 cells assessed as accumulation at S phase at 1 uM after 48 hrs by propidium iodide staining based flow cytometry (reference value: 13.8%); format: functional
# COLO 205 [25] = test: Induction of cell cycle arrest in human COLO205 cells assessed as accumulation at G1 phase at 5 uM after 48 hrs by propidium iodide staining based flow cytometry (reference value: 45.7%); format: functional; procedure, shortened: as §2
smiles,measurement,setting,value
COc1ccc(/C=C\C(=O)O)c(OCc2cn(-c3cccnc3Cl)nn2)c1CC=C(C)C,IC50,A-431,32.6 µM
same,IC50,[1],23 µM
same,IC50,A549,5.6 µM
same,IC50,[2],42.2 µM
COc1cccc(-n2cc(COc3c(/C=C\C(=O)O)ccc(OC)c3CC=C(C)C)nn2)c1,IC50,T47D,20.4 µM
same,IC50,A-431,23.2 µM
same,IC50,[1],21.6 µM
same,IC50,A549,42.7 µM
same,IC50,[2],25.2 µM
COc1ccc(/C=C\C(=O)O)c(OCc2cn(-c3ccc(CC#N)cc3)nn2)c1CC=C(C)C,IC50,T47D,3.6 µM
same,Activity,COLO 205 [3],15.7%
same,Activity,COLO 205 [4],24.4%
same,IC50,[5],26.4 µM
same,IC50,A-431,7.2 µM
same,Activity,COLO 205 [6],10.4%
same,Activity,COLO 205 [7],11.2%
same,Activity,COLO 205 [8],26.9%
same,Activity,COLO 205 [9],45%
same,IC50,COLO 205 [10],1.3 µM
same,Activity,COLO 205 [11],38.5%
same,IC50,[1],4.9 µM
same,Activity,COLO 205 [12],12.5%
same,Activity,COLO 205 [13],29.7%
same,Activity,COLO 205 [14],Dose-dependent effect
same,IC50,A549,35.2 µM
same,Activity,COLO 205 [15],24.1%
same,Activity,COLO 205 [16],13.2%
same,Activity,COLO 205 [17],15.2%
same,Activity,COLO 205 [18],11.5%
same,Activity,COLO 205 [19],29.9%
same,IC50,[2],41 µM
same,Activity,COLO 205 [20],12.9%
same,Activity,COLO 205 [21],16.1%
same,Activity,COLO 205 [22],46.4%
same,Activity,COLO 205 [23],14.7%
same,Activity,COLO 205 [24],13.9%
same,Activity,COLO 205 [25],46.8%
COc1ccc(/C=C\C(=O)O)c(OCc2cn(-c3ccccc3F)nn2)c1CC=C(C)C,IC50,T47D,11 µM
same,IC50,[5],24.2 µM
same,IC50,A-431,12.4 µM
same,IC50,COLO 205 [10],14.5 µM
same,IC50,[2],45.6 µM
COc1ccc(/C=C\C(=O)O)c(OCc2cn(-c3cccc([N+](=O)[O-])c3)nn2)c1CC=C(C)C,IC50,T47D,15.4 µM
same,IC50,[5],42.1 µM
same,IC50,A-431,18.4 µM
same,IC50,COLO 205 [10],6.9 µM
same,IC50,[1],27.3 µM
same,IC50,[2],43.2 µM
COc1ccc(/C=C\C(=O)O)c(OCc2cn(-c3ccc(CO)cc3)nn2)c1CC=C(C)C,IC50,T47D,40 µM
same,IC50,[5],28.3 µM
same,IC50,A-431,16.4 µM
same,IC50,COLO 205 [10],19.3 µM
same,IC50,[1],31.7 µM
same,IC50,[2],27.1 µM
COc1ccc(/C=C\C(=O)O)c(OCc2cn(-c3cccc(C#N)c3)nn2)c1CC=C(C)C,IC50,T47D,19.2 µM
same,IC50,[5],45.5 µM
same,IC50,A-431,22.9 µM
same,IC50,COLO 205 [10],26.8 µM
same,IC50,[1],35.3 µM
same,IC50,[2],26.5 µM
COc1ccc(/C=C\C(=O)O)c(OCc2cn(-c3ccc(NC(C)=O)cc3)nn2)c1CC=C(C)C,IC50,T47D,17.4 µM
same,IC50,A-431,23.4 µM
same,IC50,COLO 205 [10],22.6 µM
same,IC50,[2],45.7 µM
Cn1c(=O)n(-c2ccc(C(C)(C)C#N)cc2)c2c3cc(-c4cnc5ccccc5c4)ccc3ncc21 [DACTOLISIB],IC50,T47D,11.2 µM
same,IC50,[5],12.3 µM
same,IC50,A-431,12.5 µM
same,IC50,[1],0.044 µM
same,IC50,[2],10.3 µM
COc1ccc(/C=C\C(=O)O)c(OCc2cn(CC(O)c3ccccc3)nn2)c1CC=C(C)C (stereo unspecified),IC50,T47D,17.3 µM
same,IC50,[5],14.2 µM
same,IC50,COLO 205 [10],43 µM
same,IC50,[1],45.3 µM
same,IC50,[2],35.4 µM
COc1ccc(-n2cc(COc3c(/C=C\C(=O)O)ccc(OC)c3CC=C(C)C)nn2)cc1,IC50,[1],8.7 µM
same,IC50,A549,10.2 µM
